Like-named read-outs stand apart in the source and are kept apart here.
Assays:
HeLa cell telomerase [1] = target: T1, HeLa cell telomerase (Homo sapiens, UniProt O14746); experiment: Semi-quantitative telomerase assay based on the 'stretch PCR' method; type: biochemical; details: for Km: natural dNTP substrate, Lineweaver–Burk plot analyses
HeLa cell telomerase [2] = target: T1, HeLa cell telomerase; details: cited from earlier work
[3] = test system: telomerase from human leukemia cells and HeLa cells; details: cited from earlier work
[4] = test system: immortalized human B- and T-cell lines; details: cited from earlier work
cherry salmon telomerase = experiment: Primer extension assay; type: biochemical; details: 18-mer (TTAGGG)3 primer, 5 or 20 µM analog
Procedure, shortened: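 Telomerase was partially purified from immature cherry salmon testis (DEAE-cellulose, 70% ammonium sulfate, dialysis). It extended 2 µM (TTAGGG)3 in Tris–HOAc pH 8.5, KOAc, 1 mM MgCl2, 1 mM DTT and 5 µM [α-32P]dTTP. Either 200 µM dATP with 0/5 µM dGTP plus 0/5/20 µM dGTP-analog, or 200 µM dGTP with 0/5 µM dATP plus 0/5/20 µM dATP-analog. Run 1 h at 25°C, then RNase A/proteinase K, 20% PAGE–7 M urea, phosphorimaging.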

T1 sequence (O14746 whole entry): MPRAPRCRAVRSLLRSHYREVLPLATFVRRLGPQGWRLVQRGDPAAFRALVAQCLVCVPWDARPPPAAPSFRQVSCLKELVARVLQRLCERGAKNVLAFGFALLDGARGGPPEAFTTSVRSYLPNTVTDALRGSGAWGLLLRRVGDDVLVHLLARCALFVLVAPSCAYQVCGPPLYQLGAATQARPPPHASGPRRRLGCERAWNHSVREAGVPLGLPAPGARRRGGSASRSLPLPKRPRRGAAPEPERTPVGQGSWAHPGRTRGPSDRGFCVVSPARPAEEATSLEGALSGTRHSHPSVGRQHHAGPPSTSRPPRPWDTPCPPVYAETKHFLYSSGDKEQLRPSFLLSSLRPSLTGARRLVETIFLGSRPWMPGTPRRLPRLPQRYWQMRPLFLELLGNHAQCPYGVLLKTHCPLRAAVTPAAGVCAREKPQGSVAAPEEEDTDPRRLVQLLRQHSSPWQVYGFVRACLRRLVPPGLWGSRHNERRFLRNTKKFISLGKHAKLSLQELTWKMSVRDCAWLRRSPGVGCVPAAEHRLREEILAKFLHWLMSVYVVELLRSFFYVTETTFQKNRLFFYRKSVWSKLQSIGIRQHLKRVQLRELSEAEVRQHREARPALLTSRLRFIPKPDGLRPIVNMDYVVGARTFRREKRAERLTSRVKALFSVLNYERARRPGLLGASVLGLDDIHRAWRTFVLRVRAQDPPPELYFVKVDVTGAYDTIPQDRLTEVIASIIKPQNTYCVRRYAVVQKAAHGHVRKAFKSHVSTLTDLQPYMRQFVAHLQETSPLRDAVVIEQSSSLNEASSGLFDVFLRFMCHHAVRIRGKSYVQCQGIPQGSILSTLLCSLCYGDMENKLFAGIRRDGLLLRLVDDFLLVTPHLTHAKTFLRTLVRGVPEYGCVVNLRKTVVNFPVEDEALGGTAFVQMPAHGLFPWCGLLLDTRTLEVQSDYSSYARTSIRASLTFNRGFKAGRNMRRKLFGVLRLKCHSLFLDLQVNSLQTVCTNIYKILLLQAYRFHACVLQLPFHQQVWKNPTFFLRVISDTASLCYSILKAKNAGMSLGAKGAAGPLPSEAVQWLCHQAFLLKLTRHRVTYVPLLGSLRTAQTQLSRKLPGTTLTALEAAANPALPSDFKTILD
T1 sequence (O60832 whole entry partner): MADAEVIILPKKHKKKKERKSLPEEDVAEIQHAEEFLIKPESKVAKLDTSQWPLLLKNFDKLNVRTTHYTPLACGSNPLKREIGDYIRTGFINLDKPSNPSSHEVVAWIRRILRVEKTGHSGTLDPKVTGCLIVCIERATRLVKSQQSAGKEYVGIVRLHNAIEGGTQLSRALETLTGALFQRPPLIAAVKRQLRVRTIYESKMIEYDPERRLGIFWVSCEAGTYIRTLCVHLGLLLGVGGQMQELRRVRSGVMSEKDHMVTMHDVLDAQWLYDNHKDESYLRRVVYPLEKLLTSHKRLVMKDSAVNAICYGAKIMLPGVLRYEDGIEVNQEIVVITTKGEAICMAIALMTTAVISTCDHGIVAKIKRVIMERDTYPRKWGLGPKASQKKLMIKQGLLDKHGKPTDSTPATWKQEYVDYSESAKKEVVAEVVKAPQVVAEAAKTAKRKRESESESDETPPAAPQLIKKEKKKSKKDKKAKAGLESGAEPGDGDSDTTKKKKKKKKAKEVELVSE
T1 sequence (Q9NX24 whole entry partner): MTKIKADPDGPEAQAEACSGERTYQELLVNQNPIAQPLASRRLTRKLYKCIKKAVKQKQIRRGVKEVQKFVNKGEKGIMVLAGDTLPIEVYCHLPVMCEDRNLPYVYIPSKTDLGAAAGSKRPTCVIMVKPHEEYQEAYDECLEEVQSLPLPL
T1 sequence (Q9NPE3 whole entry partner): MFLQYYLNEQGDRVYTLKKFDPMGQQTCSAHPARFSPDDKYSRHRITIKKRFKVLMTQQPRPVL
T1 sequence (Q9NY12 whole entry partner): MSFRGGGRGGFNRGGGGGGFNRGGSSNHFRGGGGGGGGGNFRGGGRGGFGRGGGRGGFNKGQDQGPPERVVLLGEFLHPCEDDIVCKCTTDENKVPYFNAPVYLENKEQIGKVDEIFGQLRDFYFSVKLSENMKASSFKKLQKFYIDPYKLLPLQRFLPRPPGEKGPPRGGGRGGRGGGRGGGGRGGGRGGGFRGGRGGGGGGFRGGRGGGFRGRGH
T1 sequence (Q9BUR4 whole entry partner): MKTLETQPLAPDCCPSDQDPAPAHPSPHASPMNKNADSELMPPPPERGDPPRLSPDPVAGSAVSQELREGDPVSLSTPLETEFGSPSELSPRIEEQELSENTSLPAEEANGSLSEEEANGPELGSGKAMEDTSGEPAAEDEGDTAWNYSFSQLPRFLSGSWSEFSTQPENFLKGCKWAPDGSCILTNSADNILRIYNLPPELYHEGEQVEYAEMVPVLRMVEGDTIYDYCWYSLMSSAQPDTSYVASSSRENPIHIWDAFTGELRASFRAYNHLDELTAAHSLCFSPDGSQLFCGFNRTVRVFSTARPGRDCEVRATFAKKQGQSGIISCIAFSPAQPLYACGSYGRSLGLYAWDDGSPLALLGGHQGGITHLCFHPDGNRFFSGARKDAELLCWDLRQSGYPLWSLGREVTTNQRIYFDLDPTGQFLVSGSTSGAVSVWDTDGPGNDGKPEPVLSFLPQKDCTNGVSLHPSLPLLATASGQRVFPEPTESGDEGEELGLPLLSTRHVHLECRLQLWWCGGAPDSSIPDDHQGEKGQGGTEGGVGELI

Q: Which Ki (HeLa cell telomerase [1]) does the source give for `Cc1cn([C@H]2C[C@H](N=[N+]=[N-])[C@@H](COP(=O)(O)OP(=O)(O)OP(=O)(O)O)O2)c(=O)[nH]c1=O` [AZTTP, 3′-Azido-3′-deoxythymidine 5′-triphosphate] here?
A: 15 µM

Q: What about the “inhibitory effects on human telomerase” value (HeLa cell telomerase [1]; Figure 2B) of the same molecule?
A: weak

Q: And the inhibition mode (HeLa cell telomerase [1]; Lineweaver–Burk plots, versus the corresponding dNTP)?
A: nearly competitive

Q: With `Nc1nc2c(ncn2[C@@H]2O[C@H](COP(=O)(O)OP(=O)(O)OP(=O)(O)O)[C@@H](O)[C@@H]2O)c(=O)[nH]1` [araGTP, 9-β-D-Arabinofuranosylguanine 5′-triphosphate] as the molecule, how does the Ki (HeLa cell telomerase [2]) read?
A: 1.2 µM

Q: For `Nc1ncnc2c1ncn2[C@H]1C[C@H](O)[C@@H](COP(=O)(O)OP(=O)(O)OP(=O)(O)O)O1` [dATP], which Km (HeLa cell telomerase [1]) is on record?
A: 0.97 ± 0.31 µM

Q: Which Km (HeLa cell telomerase [1]) does the source give for `Nc1nc2c(ncn2[C@H]2C[C@H](O)[C@@H](COP(=O)(O)OP(=O)(O)OP(=O)(O)O)O2)c(=O)[nH]1` [dGTP] here?
A: 8.2 ± 2.1 µM

Q: And the Km [3]?
A: 8 to 12 µM

Q: Which Km (HeLa cell telomerase [1]) does the source give for `Cc1cn([C@H]2C[C@H](O)[C@@H](COP(=O)(O)OP(=O)(O)OP(=O)(O)O)O2)c(=O)[nH]c1=O` [dTTP] here?
A: 7.9 ± 1.8 µM

Q: What about the Km [3] of the same molecule?
A: 8 to 12 µM

Q: With `Nc1nc2c(ncn2[C@H]2CC[C@@H](CO)O2)c(=O)[nH]1` [ddG, 2′,3′-dideoxyguanosine] as the molecule, how does the “telomere DNA shortening” value ([4]; 10 µM, long-term treatment) read?
A: reproducible progressive telomere DNA shortening

Q: And the “effects on cell population doubling rates or morphology” value [4]?
A: did not have observable effects

Q: What does the source list for `Nc1nc2c(ncn2[C@H]2CC[C@@H](COP(=O)(O)OP(=O)(O)OP(=O)(O)O)O2)c(=O)[nH]1` [ddGTP]?
A: primer extension product with analog instead of dGTP or dATP (cherry salmon telomerase): distinct 22-mer product; Ki (HeLa cell telomerase [2]): 0.65 µM

From article PMC2175342 (Nucleic Acids Research, 2007)
